Rows were chosen to be rich in hits. Some 4.1% of all compounds tested hit in one or more screens of this group.
KCNQ1 pot = potentiates or activates the human KCNQ1 potassium channel. B-score at 10 µM. CHO-K1 KCNQ1, thallium flux FluxOR fluorescence; stronger effect = higher value. 310,000 compounds, 0.35% hits. P51787;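 active = fluorescence ratio B-score, a plate-corrected score, at least three library SD, with initial intensity B-score within 5 SD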
Target sequence (P51787 whole entry, looked up): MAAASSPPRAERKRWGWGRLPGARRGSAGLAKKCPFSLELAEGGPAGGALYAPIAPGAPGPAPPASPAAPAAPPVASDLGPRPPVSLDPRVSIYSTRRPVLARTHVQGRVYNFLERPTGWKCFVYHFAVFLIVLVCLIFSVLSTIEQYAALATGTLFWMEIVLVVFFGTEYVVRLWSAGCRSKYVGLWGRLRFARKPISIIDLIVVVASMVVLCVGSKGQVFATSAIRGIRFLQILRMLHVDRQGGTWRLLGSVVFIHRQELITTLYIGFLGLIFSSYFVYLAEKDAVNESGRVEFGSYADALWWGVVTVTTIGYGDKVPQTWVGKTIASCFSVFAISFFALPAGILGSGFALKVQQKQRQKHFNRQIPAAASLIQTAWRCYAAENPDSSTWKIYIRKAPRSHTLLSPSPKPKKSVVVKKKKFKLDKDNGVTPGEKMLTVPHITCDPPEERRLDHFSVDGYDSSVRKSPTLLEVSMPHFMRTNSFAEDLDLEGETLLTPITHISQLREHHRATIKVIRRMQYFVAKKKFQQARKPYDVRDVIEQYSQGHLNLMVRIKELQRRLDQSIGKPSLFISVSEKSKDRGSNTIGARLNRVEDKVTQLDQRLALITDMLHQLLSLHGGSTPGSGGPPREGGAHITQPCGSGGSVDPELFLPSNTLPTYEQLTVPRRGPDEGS
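System: Stable KCNQ1 CHO-K1 line | Incubation: 90 min dye loading and 20 min compound exposure, both at room temperature | Measure: Ratio B score | Medium: Assay buffer for compound exposure, DMSO matched across wells | Compound dosing: Single-concentration screen | Probe or stimulus: K+/Tl+ depolarizing stimulus | Measured by: Kinetic FluxOR fluorescence, 10 s baseline plus 110 s post-stimulus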
KCNK3 block = human KCNK3 channel inhibition, primary screen; 340,000 compounds, 0.84% hits; CHO-KCNK3 thallium flux, FluxOR fluorescence; stronger effect = lower value; O14649; B-score at 10 µM;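 active = B-score under library mean minus 4 SD, starting fluorescence ratio at most library mean plus 5 SD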;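 note: more negative B-score means stronger inhibition of thallium flux through KCNK3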
KCNK9 block = blocks the human KCNK9 two-pore domain potassium channel; 310,000 compounds, 1.2% hits; B-score at 10 µM; AID 488922; Q9NPC2; HEK293 KCNK9, FluxOR thallium flux fluorescence; stronger effect = lower value;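 active = ratio B-score over 3 SD below the library mean, with starting fluorescence within 5 SD of its mean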;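 note: negative B-score means less thallium flux so channel inhibition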
KCNQ1 inh = inhibitors of human KCNQ1 potassium channel. P51787. CHO-K1 KCNQ1, FluxOR thallium flux fluorescence; stronger effect = higher value. 310,000 compounds, 1.3% hits. B-score at 10 µM;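 active = compounds whose thallium flux B-score, printed positive for inhibition, exceeds three library SD while starting fluorescence stays within three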;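 note: channel opened by potassium depolarization with thallium stimulus after 20 min compound exposure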
hERG rescue = compounds protecting human hERG from proarrhythmic drug block; CHO-hERG, FluxOR thallium flux, dofetilide IC70 present; AID 1511; 310,000 compounds, 0.51% hits; activation (rescue from dofetilide block), less the hit threshold, % at 10 µM; Q12809;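 active = activation above the mean of controls blocked by dofetilide plus 5 SD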;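 note: thallium influx through hERG after potassium depolarization seen as dye fluorescence rise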
Cl transport mod = modulates chloride dependent transport by human KCC2 | Q9H2X9 | B-score of Tl+ flux slope (higher = more flux/activation; lower = inhibition) at 10 µM | 190,000 compounds, 2.2% hits | KCC2 cells, thallium flux FluoZin-2 fluorescence;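 active = thallium flux slope and its plate-corrected score both differing from the plate sample mean at a set confidence after two filtering rounds, in either direction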;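 note: slope of fluorescence scaled to starting intensity during 10 to 20 s after thallium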
Large screens that a line does not name were inactive.

C/C(=N/Nc1nc(C)cc(C)n1)c1ccc(Br)cc1	none (no result: Cl transport mod)
CCCCNC(=S)NC(=O)c1ccc(Cl)cc1Cl	Cl transport mod 5.3
CC(C)(C)NC(=O)COc1ccc(-c2ccccc2)cc1	KCNK9 block -7.7
Cc1ccc(-c2nc(N)s[n+]2-c2ccccc2)cc1	hERG rescue 10
CC1CCN(C(=O)COC(=O)c2ccc3c(c2)C(=O)N(Cc2ccco2)C3=O)CC1	none (no result: KCNQ1 pot, KCNK9 block, KCNQ1 inh, hERG rescue, Cl transport mod)
Cc1cc(Nc2ccccc2)n(-c2nc3ccccc3[nH]2)n1	Cl transport mod 3.3
CC1C(=O)C(C)C(c2cc(Br)ccc2O)NC1c1cc(Br)ccc1O (stereo not given)	none (no result: KCNQ1 pot, KCNK9 block, KCNQ1 inh, hERG rescue, Cl transport mod)
O=C(NCCc1c[nH]c2ccccc12)Nc1ccccc1	KCNK9 block -6.9
CC(OC(=O)C1CCN(S(=O)(=O)c2ccc(Cl)cc2)CC1)C(=O)NC1CCCCC1C (stereo not given)	none (no result: Cl transport mod)
CN1CCN(c2ccc(NC(=O)c3ccc(Br)o3)cc2)CC1	KCNQ1 pot 13 (no result: Cl transport mod)
C=CCn1c(SCc2ccc(C(=O)Nc3nccs3)cc2)nnc1-c1ccc(C)c(Cl)c1	KCNK9 block -7.2
O=c1cc(-c2ccccc2)cc(-c2ccccc2)n1O	KCNQ1 pot 23, hERG rescue 18 (no result: Cl transport mod)
O=c1[nH]nc(-c2ccc(F)cc2)cc1Cc1ccccn1	none
CC1(C)Cc2cccc(OCC(=O)Nc3ccccc3N3CCOCC3)c2O1	none (no result: Cl transport mod)
O=C(NC(=S)NNC(=O)c1ccco1)c1ccc(Br)cc1	KCNQ1 inh 6 (no result: Cl transport mod)
Cn1nc(-c2ccc(Cl)cc2)nc2c(=O)n(C)c(=O)nc1-2	KCNQ1 pot 9 (no result: KCNK3 block)
O=C1N(c2ccccc2C(F)(F)F)O[C@]1(c1ccccc1)C1CCCC1	none (no result: KCNQ1 pot, KCNK9 block, KCNQ1 inh, hERG rescue, Cl transport mod)
O=C(N/C(=C/c1ccc2c(c1)OCO2)C(=O)N1CCOCC1)c1cccs1	hERG rescue 8.2
COc1cccc(C(c2nnnn2Cc2ccco2)N2CCN(c3cccc(C)c3C)CC2)c1OC (stereo not given)	KCNK9 block -6.75, KCNQ1 inh 6
Cc1cccc(C(=O)N[C@H](C(=O)Nc2ccc3c(c2)OCO3)C(C)C)c1	none (no result: KCNQ1 pot, KCNK9 block, KCNQ1 inh, hERG rescue, Cl transport mod)
N#Cc1ccccc1Sc1ccccc1C(=O)NCC(c1ccco1)N1CCCC1 (stereo not given)	none (no result: Cl transport mod)
COc1cccc(C(=O)NCc2ccc(N3CCN(C(=O)OC(C)(C)C)CC3)cc2)c1	none (no result: Cl transport mod)
CC(C)Oc1ccc(S(=O)(=O)N2CCOCC2)cc1NC(=O)C1CCCCC1	none (no result: KCNQ1 pot, KCNK9 block, KCNQ1 inh, hERG rescue, Cl transport mod)
Cc1ccc(S(=O)(=O)n2c(CN3CCCC(C)C3)nc3ccccc32)cc1 (stereo not given)	KCNK9 block -7.5
COc1ccc2nc(SC(C)C(=O)NC3CCCC3)[nH]c2c1 (stereo not given)	none (no result: KCNQ1 pot, KCNK9 block, KCNQ1 inh, hERG rescue, Cl transport mod)
COc1ccc(Cc2nc3ccc(C(=O)N(C)CCCN4CCOCC4)cc3o2)cc1	none (no result: Cl transport mod)
CCOc1ccc(-n2c(SCC(=O)Nc3ccc4c(c3)OCO4)nc3ccccc3c2=O)cc1	none
Cc1cccc(C)c1NC(=O)CN(C)CC(=O)Nc1cc(Cl)ccc1C#N	none
CCOC(=O)c1ccc(N=c2sc(C(=O)OC)cc(=O)n2-c2ccc(C(=O)OCC)cc2)cc1	KCNQ1 inh 6
CC(=O)NCCC(=O)Nc1ccc(C)c(F)c1	hERG rescue 5.4
Cc1cc(C)c2nc(NC(=O)c3cc(C)on3)sc2c1	KCNQ1 pot 24, Cl transport mod 39
CC(C)Oc1cccc(C2NC(=O)c3ccccc3O2)c1 (stereo not given)	none (no result: Cl transport mod)
COc1ccc(OCCOCCN2CCN(C)CC2)cc1	none (no result: Cl transport mod)
CC(Oc1ccc(Cl)cc1)C(=O)NNC(=S)NC(=O)c1ccco1 (stereo not given)	Cl transport mod 26
COC(=O)c1ccccc1NC(=O)CSc1nc(NC(=O)c2ccccc2)c2c(C)c(C)oc2n1	KCNK3 block -10
O=[N+]([O-])c1ccc(/C([O-])=C(/C(=S)NCc2ccco2)[n+]2ccccc2)cc1	KCNQ1 pot 8
O=C(C[C@@H]1C/C=C\C[C@@H](Cc2ccc(F)cc2)C(=O)OC[C@H]2CCCN2C1=O)NCCO	none (no result: KCNQ1 pot, KCNK9 block, KCNQ1 inh, hERG rescue, Cl transport mod)
CN(C(=O)c1cccs1)c1ccc(OCC(=O)N2CCC(C(N)=O)CC2)cc1	none
COC(=O)CNC(c1ccccc1)c1cc(Br)ccc1N (stereo not given)	none
Cc1[nH]n(-c2nc(-c3ccc(Cl)cc3)cs2)c(=O)c1N=Nc1ccc(O)cc1	KCNQ1 inh 8
N#CC(c1cccc(Cl)c1)c1ccc2c(C(F)(F)F)cc(C(F)(F)F)nc2n1 (stereo not given)	KCNQ1 pot 76, Cl transport mod 29
CC(C)C(=O)Nc1c(-c2ccccc2F)c(=O)c2ccccc2n1C	KCNQ1 pot 15, hERG rescue 16 (no result: Cl transport mod)
CCOc1ccccc1OCCN1CCCC1	none (no result: Cl transport mod)
COCCSc1nnc(NC(=O)C2CC(=O)N(CCc3ccc(F)cc3)C2)s1 (stereo not given)	none (no result: Cl transport mod)
O=C(O)c1ccc(CSc2nc3ccc(NC(=O)c4ccccc4C(=O)O)cc3s2)cc1	none
CCOC(=O)c1ccc(/C=C2/C=C(c3ccccc3)N(c3ccc(Cl)c(C(=O)O)c3)C2=O)cc1	KCNQ1 inh 11
CCCCNc1c(-c2cccc(-c3cc(C(C)=O)cs3)c2)nc2ccc(C)cn12	KCNQ1 inh 6 (no result: Cl transport mod)
CCCSc1nc(N)cc(=O)[nH]1	hERG rescue 4.7
O=C(NCc1ccccn1)c1cc(-c2ccc(Cl)cc2)oc1C(F)(F)F	KCNK9 block -7.4
O=C(Nc1ccc(C(F)(F)F)cc1)C1(c2ccccc2)CC1	none
CCc1cc(C(=O)NNC(=S)Nc2cc(C)ccc2C)cs1	Cl transport mod 10
CC(C)(C)c1cc(OC(=O)c2ccncc2)ccc1O	none (no result: KCNQ1 pot, KCNK9 block, KCNQ1 inh, hERG rescue)
CCOC(=O)C1=NN(C(=O)c2ccc(C)cc2)C(O)(c2ccc(Cl)cc2)C1 (stereo not given)	KCNQ1 pot 79, hERG rescue 75.6, Cl transport mod 121
CCC(C)NC(C(=O)Nc1ccc(Cl)c([N+](=O)[O-])c1)c1ccccc1 (stereo not given)	KCNK9 block -7
CN(C)S(=O)(=O)c1ccc(C(=O)Nc2cc3c(cc2C(=O)O)OCCCO3)cc1	none (no result: Cl transport mod)
Cc1cccc(Cn2c(C(=O)OC(C)C)cc3c2ccn3C)c1	KCNQ1 inh 6
O=[N+]([O-])c1ccc(Nc2ccc3ccccc3c2)nc1	hERG rescue 5.5 (no result: Cl transport mod)
O=C(NC(=S)Nc1ccc(CN2CCOCC2)cc1)c1cccc(F)c1	none (no result: Cl transport mod)
Cc1cc(F)ccc1S(=O)(=O)N1CCCOC1CNC(=O)C(=O)NCc1ccccn1 (stereo not given)	none (no result: Cl transport mod)
O=C(Nc1nc2n(n1)C(c1ccccc1)CC(c1ccc(Cl)cc1)N2)c1ccco1 (stereo not given)	KCNK9 block -6.95
CC1CCN(C(=O)c2ccc(N3CCOCC3)c([N+](=O)[O-])c2)CC1	none (no result: KCNQ1 pot, KCNK9 block, KCNQ1 inh, hERG rescue, Cl transport mod)
Cc1ccc(C2=N/C(=C\c3c(C)nn(-c4ccccc4)c3N3CCCC3)C(=O)O2)cc1	KCNQ1 inh 9
O=C(NCC(c1ccc(F)cc1)N1CCOCC1)c1nn(-c2ccccc2)c(=O)c2ccccc12 (stereo not given)	none (no result: KCNQ1 pot, KCNK9 block, KCNQ1 inh, hERG rescue, Cl transport mod)
CCN(CC(=O)Nc1ccccc1C(F)(F)F)C(=O)c1cc(-c2ccccc2)nn1-c1ccccc1	none (no result: Cl transport mod)

Source: PubChem BioAssay (several laboratories)
